ChEMBL document CHEMBL1135581, “Novel selective PDE4 inhibitors. 3. In vivo antiinflammatory activity of a new series of N-substituted cis-tetra- and cis-hexahydrophthalazinones” (J Med Chem, 2002)

Key:
[1] = biological target: Phosphodiesterase 4 (Homo sapiens, UniProt P27815+Q08499+Q07343+Q08493); experiment: Inhibitory concentration against phosphodiesterase 4 (PDE4) in cytosol of human neutrophils; type: protein assay
[2] = system: Mus musculus; experiment: Percent inhibition of arachidonic acid (AA) […], induced mouse ear edema after pretreatment at a concentration of 30 umol/kg (po); type: functional
Procedure, shortened: (§1)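 Female NMRI mice, 25–32 g, n = 8 per group. Compound in water (pH 6.5–7) given by gavage at 30 μmol/kg, 1 h before 3 mg arachidonic acid in 10 μL acetone applied to the right ear.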

[3] = system: Mus musculus; experiment: Percent inhibition of arachidonic acid induced mouse ear edema after 1 hr pretreatment with 30 uM/kg peroral dose; type: functional; procedure, shortened: as §1
[4] = Inhibition of N-formyl-methionyl-leucyl-phenylalanine (fMLP)-stimulated production of reactive oxygen species (ROS) in human PMNL by 35% of control; type: functional
Procedure, shortened: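 PMNL isolated from citrated human blood (dextran sedimentation, ficoll, hypotonic lysis), 1.25 × 10^7 cells/mL. Buffer: HEPES saline with Mg/Ca, glucose, BSA, 10 μM luminol, 4 μM microperoxidase. […] IC35 by nonlinear regression. Two independent determinations in triplicate.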

[5] = Inhibition of LPS-stimulated tumor necrosis factor-alpha release by human whole blood; type: functional
Procedure, shortened: (§2)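 Heparinized venous human whole blood (8 U/mL) from healthy volunteers, preincubated 15 min at 37 °C with compound (0.001–10 μM final, 0.1% DMSO). Then stimulated with LPS (1 μg/mL final) for 4 h at 37 °C. Plasma TNFα measured by nonisotopic immunoassay. IC30 from concentration–inhibition curves by nonlinear regression. Means of two independent determinations in triplicate.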

[6] = Inhibition of LPS-stimulated Tumor necrosis factor alpha release by human whole blood; type: functional; procedure, shortened: as §2

Structure (SMILES) | Log IC50 [1] | inhibition in vivo at 30 µmol/kg [2] [%] | also measured
COc1ccc(C2=NN(Cc3cccc(C(=O)O)c3)C(=O)C3CCCCC23)cc1OC (centres undefined) | -7.9 | 18 | 
COc1ccc(C2=NN(Cc3cccc(O)c3)C(=O)C3CCCCC23)cc1OC (centres undefined) | -8 |  | 
COc1ccc(C2=NN(C/C=C/c3ccccc3)C(=O)C3CCCCC23)cc1OC (centres undefined) | -7.8 |  | 
COc1ccc(C2=NN(C3CCCCC3)C(=O)C3CC=CCC23)cc1OC (centres undefined) | -9.2 | 13 | 
COc1ccc(C2=NN(C3CCCCCC3)C(=O)C3CC=CCC23)cc1OC (centres undefined) |  | 59 | pIC35 [4]: 6.82; pIC30 [5]: 7.05
COc1ccc(C2=NN(C3CCSCC3)C(=O)C3CC=CCC23)cc1OC (centres undefined) | -8.9 |  | 
COc1ccc(C2=NN(C3C4CC5CC(C4)CC3C5)C(=O)C3CC=CCC23)cc1OC (centres undefined) | -9.4 | 51 | pIC35 [4]: 6.3; pIC30 [5]: 7.22
COc1ccc(C2=NN(C3CCOCC3)C(=O)C3CC=CCC23)cc1OC (centres undefined) | -8.9 | 2 | 
COc1ccc(C2=NN(C3CCCCCC3)C(=O)C3CC=CCC23)c2c1OC1(CCCC1)C2 (centres undefined) |  | 49 | 
COc1ccccc1CN1N=C(c2ccc(OC)c(OC)c2)C2CCCCC2C1=O (centres undefined) | -7.7 |  | 
COc1ccc(C2=NN(CC3CC3)C(=O)C3CC=CCC23)cc1OC (centres undefined) | -8.1 | 15 | 
COc1ccc(C2=NN(Cc3ccccc3O)C(=O)C3CCCCC23)cc1OC (centres undefined) | -8.1 |  | 
COc1ccc(C2=NN(C3CCCCCCC3)C(=O)C3CC=CCC23)cc1OC (centres undefined) | -9.3 | 30 | 
COc1ccc(C2=NN(C3CCCCCC3)C(=O)C3CCCCC23)c2c1OC1(CCCC1)C2 (centres undefined) | -9.2 | 29 | 
COc1ccc(C2=NN(C3CCCC3)C(=O)C3CC=CCC23)cc1OC (centres undefined) | -9.3 | 19 | 
COc1ccc(C2=NN(Cc3ccc(C(=O)O)cc3)C(=O)C3CCCCC23)cc1OC (centres undefined) | -7.3 | 27 | 
COc1ccc(C2=NN(CCCOc3ccccc3)C(=O)C3CCCCC23)cc1OC (centres undefined) | -7.9 |  | 

Structure (SMILES) | Log IC50 [1] | inhibition in vivo at 30 µmol/kg [2] [%] | also measured
COc1ccc(C2=NN(c3ccccc3)C(=O)C3CCCCC23)cc1OC (centres undefined) | -7.6 |  | 
COc1ccc(C2=NN(Cc3ccncc3)C(=O)C3CCCCC23)cc1OC (centres undefined) | -7.8 | 29 | 
COc1ccc(CN2N=C(c3ccc(OC)c(OC)c3)C3CCCCC3C2=O)cc1 (centres undefined) | -8.2 | 13 | 
COc1ccc(C2=NN(C3CCCCCC3)C(=O)C3CC=CCC23)c2c1OC(C)(C)C2 (centres undefined) |  | 54 | pIC30 [5]: 7.05
COc1ccc(C2=NN(CC(=O)c3ccccc3)C(=O)C3CCCCC23)cc1OC (centres undefined) | -8 |  | 
COc1ccc(C2=NN(Cc3ccc(O)cc3)C(=O)C3CCCCC23)cc1OC (centres undefined) | -8 |  | 
COc1ccc(C2=NN(C3Cc4ccccc4C3)C(=O)C3CC=CCC23)cc1OC (centres undefined) | -9.1 |  | 
COc1cc(CN2N=C(c3ccc(OC)c(OC)c3)C3CCCCC3C2=O)cc(OC)c1 (centres undefined) | -7.6 |  | 
COc1ccc(C2=NN(C3CCCC3)C(=O)C3CCCCC23)cc1OC (centres undefined) | -8.4 |  | 
COc1ccc(C2=NN(C3CCCCCC3)C(=O)C3CCCCC23)cc1OC (centres undefined) | -8.6 | 18 | pIC30 [6]: 7.3
COc1ccc(C2=NN(C(C)C)C(=O)C3CC=CCC23)cc1OC (centres undefined) | -8.9 | 15 | 
COc1cccc(CN2N=C(c3ccc(OC)c(OC)c3)C3CCCCC3C2=O)c1 (centres undefined) | -8.5 | 8 | 
COC(=O)c1ccc(CN2N=C(c3ccc(OC)c(OC)c3)C3CCCCC3C2=O)cc1 (centres undefined) | -7.9 |  | 
COc1ccc([C@@H]2CNC(=O)C2)cc1OC1CCCC1 [(-)-ROLIPRAM] |  |  | Inhibition [3]: 55%
COc1ccc([C@H](Cc2ccncc2)c2ccccc2)cc1OC1CCCC1 [CDP840] |  | 48 | pIC35 [4]: 7.2; pIC30 [5]: 4.82
COc1ccc([C@]2(C#N)CC[C@@H](C(=O)O)CC2)cc1OC1CCCC1 [CILOMILAST] |  | 33 | pIC35 [4]: 7.04; pIC30 [5]: 4.89

Second part, led by results:

Log IC50 [1] | Structure (SMILES) | inhibition in vivo at 30 µmol/kg [2] [%] | also measured
-6.8 | COc1ccc(C2=NN(C)C(=O)C3CCCCC23)cc1OC (centres undefined) |  | 
-7.5 | COc1ccc(C2=NN(CCCCCC(=O)[O-])C(=O)C3CCCCC23)cc1OC.[Na+] (centres undefined) | 18 | 
-7.6 | COc1ccc(C2=NN(CCCCCCCC(=O)O)C(=O)C3CCCCC23)cc1OC (centres undefined) |  | Inhibition [3]: 13%
-7.9 | COc1ccc(C2=NN(C(C)(C)C)C(=O)C3CCCCC23)cc1OC (centres undefined) |  | 
-6.5 | COc1ccc(C2=NN(CCN(C)C)C(=O)C3CCCCC23)cc1OC (centres undefined) |  | 
-7.2 | COc1ccc(C2=NN(CC#N)C(=O)C3CCCCC23)cc1OC (centres undefined) |  | 
-6.8 | COc1ccc(C2=NN(CCO)C(=O)C3CCCCC23)cc1OC (centres undefined) |  | 
-7.4 | CCN1N=C(c2ccc(OC)c(OC)c2)C2CCCCC2C1=O (centres undefined) |  | 
-8.6 | COc1ccc(C2=NN(C(C)C)C(=O)C3CCCCC23)cc1OC (centres undefined) | 14 | 
-7 | COc1ccc(C2=NN(CCCCCCN(C)C)C(=O)C3CCCCC23)cc1OC (centres undefined) |  | 
-7.4 | C#CCN1N=C(c2ccc(OC)c(OC)c2)C2CCCCC2C1=O (centres undefined) |  | 
-7.8 | CCCN1N=C(c2ccc(OC)c(OC)c2)C2CCCCC2C1=O (centres undefined) |  | 
-8 | COc1ccc(C2=NN(CCCCn3ccnc3)C(=O)C3CCCCC23)cc1OC (centres undefined) | 39 | 
-5.7 | COc1ccc(C2=NN(CC(=O)O)C(=O)C3CCCCC23)cc1OC (centres undefined) |  | 
-7.1 | COc1ccc(C2=NN(CCCCCCN)C(=O)C3CCCCC23)cc1OC (centres undefined) |  | 
-7.2 | CCOC(=O)CN1N=C(c2ccc(OC)c(OC)c2)C2CCCCC2C1=O (centres undefined) |  | 
-7.5 | COc1ccc(C2=NN(CCCO)C(=O)C3CCCCC23)cc1OC (centres undefined) |  | 
-6.3 | COc1ccc(C2=NN(CCn3ccnc3)C(=O)C3CCCCC23)cc1OC (centres undefined) |  | 
-7.6 | C=CCN1N=C(c2ccc(OC)c(OC)c2)C2CCCCC2C1=O (centres undefined) |  | 
-7 | COc1ccc(C2=NN(CCCCN(C)C)C(=O)C3CCCCC23)cc1OC (centres undefined) |  | 
-7.6 | COc1ccc(C2=NN(CCc3ccccc3)C(=O)C3CCCCC23)cc1OC (centres undefined) |  | 
-7.6 | COc1ccc(C2=NN(Cc3ccccn3)C(=O)C3CCCCC23)cc1OC (centres undefined) |  | 
-7.6 | COc1ccc(C2=NN(Cc3cccnc3)C(=O)C3CCCCC23)cc1OC (centres undefined) |  | 
